# Assay results taken from ChEMBL document CHEMBL1800025 (J Med Chem, 2011).
# The source made the active and inactive calls. The rule behind the calls is not given here.
# Key:
# [1] = target: Cyclin-dependent kinase 5/CDK5 activator 1 (Homo sapiens) (UniProt Q00535+Q15078); assay: Inhibition of human recombinant CDK5/p25 at 10 uM; type: protein-complex assay
# Procedure, shortened: (§1)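 Kinase assayed in buffer C (25 mM Mops pH 7.2, 60 mM beta-glycerophosphate, 30 mM p-nitrophenylphosphate, 15 mM MgCl2, 5 mM EGTA, 1 mM DTT, 0.1 mM vanadate) with 1 mg/mL histone H1. 15 μM ATP final, 30 C. Activity is percent of activity without inhibitor, after blank subtraction. DMSO controls.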
# [2] = system: Cyclin-dependent kinase 5/p25 (Homo sapiens); assay: Inhibition of human recombinant CDK5/p25 at 10 uM
# [3] = target: Dual specificity protein kinase CLK1 (Mus musculus) (UniProt P22518); assay: Inhibition of mouse recombinant GST-tagged CLK1 using GRSRSRSRSRSR as substrate at 10 uM
# Procedure, shortened: (§2)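 Mouse GST-fusion CLK1 or CLK3 expressed in E. coli. Assay buffer A (Tris-HCl pH 7.5, MgCl2, EGTA, DTT, heparin) plus 0.15 mg/mL BSA. RS peptide 1 μg/assay, 15 μM ATP final, 30 C. Blank subtracted; activity expressed as percent of activity without inhibitor. DMSO controls. Concentration range up to 10 μM.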
# [4] = target: T1, Dual specificity tyrosine-phosphorylation-regulated kinase 2 (Homo sapiens) (UniProt Q92630); assay: Inhibition of human recombinant GST-tagged DYRK2 using […] as substrate and [gamma32]-ATP at 10 uM after 30 mins by scintillation counting
# T1 sequence (whole entry): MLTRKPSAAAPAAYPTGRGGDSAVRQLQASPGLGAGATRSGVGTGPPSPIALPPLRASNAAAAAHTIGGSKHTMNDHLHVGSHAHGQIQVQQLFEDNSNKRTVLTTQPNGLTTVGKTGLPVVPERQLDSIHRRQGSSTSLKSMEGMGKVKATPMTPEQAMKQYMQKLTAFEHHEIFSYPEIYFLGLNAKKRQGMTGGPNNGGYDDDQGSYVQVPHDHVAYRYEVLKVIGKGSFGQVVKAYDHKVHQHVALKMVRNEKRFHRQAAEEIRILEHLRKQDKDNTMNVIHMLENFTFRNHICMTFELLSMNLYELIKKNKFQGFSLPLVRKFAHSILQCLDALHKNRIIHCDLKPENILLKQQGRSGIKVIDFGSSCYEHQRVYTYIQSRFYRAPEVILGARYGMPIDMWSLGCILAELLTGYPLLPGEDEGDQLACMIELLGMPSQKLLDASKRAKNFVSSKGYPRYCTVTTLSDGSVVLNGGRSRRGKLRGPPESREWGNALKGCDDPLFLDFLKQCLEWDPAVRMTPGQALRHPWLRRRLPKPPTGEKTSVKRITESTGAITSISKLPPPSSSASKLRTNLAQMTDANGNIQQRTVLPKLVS
# Procedure, shortened: (§3)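 GST fusion kinases expressed in E. coli and purified on glutathione-agarose; DYRK1A is rat, DYRK2 is human. Assay buffer A (25 mM Tris-HCl pH 7.5, 10 mM MgCl2, 1 mM EGTA, 1 mM DTT, 50 μg/mL heparin) plus 0.15 mg/mL BSA. Woodtide 1.5 μg/assay with 15 μM [γ-33P]ATP, 30 min at 30 C. Product captured on P81 paper, washed in 1% phosphoric acid, scintillation counted. Activity expressed as percent of uninhibited control.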
# Sus scrofa = species on record: Sus scrofa; assay: Inhibition of pig brain CK1 delta/epsilon using RRKHAAIGpSAYSITA as substrate at 10 uM
# Procedure, shortened: (§4)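 Native CK1δ/ε from porcine brain, assayed in 3-fold diluted buffer C with 25 μM CKS peptide substrate. 15 μM ATP final, 30 C. Activity is percent of uninhibited control after blank subtraction, with DMSO controls. Inhibitor tested over a range of concentrations up to 10 μM.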
# [5] = target: Dual specificity protein kinase CLK3 (Mus musculus) (UniProt O35492); assay: Inhibition of mouse recombinant GST-tagged CLK3 using GRSRSRSRSRSR as substrate at 10 uM; procedure, shortened: as §2
# [6] = target: T2, Serine/threonine-protein kinase pim-1 (Homo sapiens, UniProt P11309); assay: Inhibition of human recombinant Pim1
# Procedure, shortened: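 Kinase assayed in buffer C (25 mM Mops pH 7.2, 60 mM beta-glycerophosphate, 30 mM p-nitrophenylphosphate, 15 mM MgCl2, 5 mM EGTA, 1 mM DTT, 0.1 mM vanadate) with 1 mg/mL histone H1. DMSO controls.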
# Target sequence in this assay (P11309 whole entry): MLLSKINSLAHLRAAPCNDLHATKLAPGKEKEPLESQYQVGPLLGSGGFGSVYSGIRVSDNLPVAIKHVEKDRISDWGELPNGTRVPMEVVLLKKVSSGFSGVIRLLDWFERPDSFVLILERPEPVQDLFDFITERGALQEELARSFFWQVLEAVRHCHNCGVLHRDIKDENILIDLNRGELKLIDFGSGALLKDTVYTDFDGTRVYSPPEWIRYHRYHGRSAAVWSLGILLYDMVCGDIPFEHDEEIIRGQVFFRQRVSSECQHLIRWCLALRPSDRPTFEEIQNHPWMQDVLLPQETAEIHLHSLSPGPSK
# [7] = target: Dual specificity tyrosine-phosphorylation-regulated kinase 1A (Rattus norvegicus) (UniProt Q63470); assay: Inhibition of rat recombinant GST-tagged DYRK1A using KKISGRLSPIMTEQ as substrate and [gamma32]-ATP at 10 uM after 30 mins by scintillation counting; procedure, shortened: as §3
# [8] = target: Dual specificity protein kinase CLK1 (Homo sapiens) (UniProt P49759); assay: Inhibition of CLK1 transfected in human HeLa cells assessed as increase in exon inclusion ratio after 24 hrs by RT-PCR analysis; type: cell-based
# Procedure, shortened: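 HeLa cells were transfected with […], with kinase-dead CLK1/K190R as comparator. Inhibitors at varying doses were added 3 h post-transfection, with 0.5% DMSO final in all cultures. Cells were harvested 24 h post-transfection, total RNA was extracted, and E1A splicing products were analysed by RT-PCR. Isoform molar ratios were measured by Bioanalyzer to give the exon inclusion ratio. Three independent samples were used.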
# [9] = target: Dual specificity protein kinase CLK3 (Mus musculus, UniProt O35492); assay: Inhibition of mouse recombinant GST-tagged CLK3 using GRSRSRSRSRSR as substrate; procedure, shortened: as §2
# [10] = target: Dual specificity protein kinase CLK1 (Mus musculus, UniProt P22518); assay: Inhibition of mouse recombinant GST-tagged CLK1 using GRSRSRSRSRSR as substrate; procedure, shortened: as §2
# [11] = target: Dual specificity tyrosine-phosphorylation-regulated kinase 1A (Rattus norvegicus, UniProt Q63470); assay: Inhibition of rat recombinant GST-tagged DYRK1A using KKISGRLSPIMTEQ as substrate and [gamma32]-ATP after 30 mins by scintillation counting
# Procedure, shortened: as §3, with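 “BSA.” for “BSA. Woodtide 1.5 μg/assay with 15 μM [γ-33P]ATP, 30 min at 30 C.”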
# [12] = target: T3, Dual specificity tyrosine-phosphorylation-regulated kinase 2 (Homo sapiens, UniProt Q92630); assay: Inhibition of human recombinant GST-tagged DYRK2 using KKISGRLSPIMTEQ as substrate and [gamma32]-ATP after 30 mins by scintillation counting
# T3 sequence (Q92630 whole entry): T1 sequence (whole entry)
# Procedure, shortened: as §3, with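 “BSA.” for “BSA. Woodtide 1.5 μg/assay with 15 μM [γ-33P]ATP, 30 min at 30 C.”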
# [13] = Inhibition of pig brain CK1 delta/epsilon using RRKHAAIGpSAYSITA as substrate; design: species or system Sus scrofa; procedure, shortened: as §4
# [14] = target: Glycogen synthase kinase-3 (Sus scrofa, UniProt B2LUN4+I6LNT8); assay: Inhibition of pig brain GSK-3alpha/beta using YRRAAVPPSPSLSRHSSPHQSpEDEEE as substrate
# Procedure, shortened: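 Compounds were tested at various concentrations, the highest being 10 μM, with DMSO dilution controls. Blanks were subtracted and activity was expressed as percent of the uninhibited maximum.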
# [15] = target: T2, Serine/threonine-protein kinase pim-1; assay: Inhibition of human recombinant Pim1 at 10 uM; procedure, shortened: as §1
# Target sequence in this assay (P11309 whole entry, looked up): as the sequence (P11309 whole entry) above
# [16] = target: Glycogen synthase kinase-3 alpha/beta (Sus scrofa); assay: Inhibition of pig brain GSK-3alpha/beta
# Chain of Dual specificity protein kinase CLK1 (Homo sapiens) (P49759 whole entry, looked up, canonical isoform): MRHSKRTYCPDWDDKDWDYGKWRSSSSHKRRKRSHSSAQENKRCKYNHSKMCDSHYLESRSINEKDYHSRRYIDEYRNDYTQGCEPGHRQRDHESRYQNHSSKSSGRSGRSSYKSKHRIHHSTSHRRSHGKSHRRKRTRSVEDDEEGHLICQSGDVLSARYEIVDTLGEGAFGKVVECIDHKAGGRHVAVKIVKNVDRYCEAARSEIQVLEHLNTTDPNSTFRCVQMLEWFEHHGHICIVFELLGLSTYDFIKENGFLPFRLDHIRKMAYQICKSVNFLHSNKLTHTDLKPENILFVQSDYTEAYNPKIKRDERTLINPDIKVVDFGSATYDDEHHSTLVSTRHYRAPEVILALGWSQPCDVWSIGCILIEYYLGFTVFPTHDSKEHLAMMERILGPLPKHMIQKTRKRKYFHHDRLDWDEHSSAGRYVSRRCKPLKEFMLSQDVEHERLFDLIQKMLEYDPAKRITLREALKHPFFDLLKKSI
# Chain of Cyclin-dependent kinase 5/CDK5 activator 1 (Homo sapiens) (Q00535 whole entry): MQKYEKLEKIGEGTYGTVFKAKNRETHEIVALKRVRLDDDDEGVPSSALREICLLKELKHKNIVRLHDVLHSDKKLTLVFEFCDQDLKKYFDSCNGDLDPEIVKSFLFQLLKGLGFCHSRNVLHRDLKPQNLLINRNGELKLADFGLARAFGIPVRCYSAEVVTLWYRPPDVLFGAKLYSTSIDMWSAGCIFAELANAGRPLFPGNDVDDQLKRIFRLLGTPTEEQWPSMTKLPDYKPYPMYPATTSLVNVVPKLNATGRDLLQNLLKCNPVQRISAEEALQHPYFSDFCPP
# Chain of Cyclin-dependent kinase 5/CDK5 activator 1 (Homo sapiens) (Q15078 99-307 partner limits assumed): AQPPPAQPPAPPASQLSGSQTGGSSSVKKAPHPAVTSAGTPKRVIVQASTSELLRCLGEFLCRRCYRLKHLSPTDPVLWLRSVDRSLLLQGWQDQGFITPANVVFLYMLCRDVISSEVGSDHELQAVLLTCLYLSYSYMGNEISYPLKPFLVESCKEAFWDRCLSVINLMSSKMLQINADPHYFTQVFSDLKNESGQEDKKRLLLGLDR
# Chain of Dual specificity protein kinase CLK3 (O35492 whole entry): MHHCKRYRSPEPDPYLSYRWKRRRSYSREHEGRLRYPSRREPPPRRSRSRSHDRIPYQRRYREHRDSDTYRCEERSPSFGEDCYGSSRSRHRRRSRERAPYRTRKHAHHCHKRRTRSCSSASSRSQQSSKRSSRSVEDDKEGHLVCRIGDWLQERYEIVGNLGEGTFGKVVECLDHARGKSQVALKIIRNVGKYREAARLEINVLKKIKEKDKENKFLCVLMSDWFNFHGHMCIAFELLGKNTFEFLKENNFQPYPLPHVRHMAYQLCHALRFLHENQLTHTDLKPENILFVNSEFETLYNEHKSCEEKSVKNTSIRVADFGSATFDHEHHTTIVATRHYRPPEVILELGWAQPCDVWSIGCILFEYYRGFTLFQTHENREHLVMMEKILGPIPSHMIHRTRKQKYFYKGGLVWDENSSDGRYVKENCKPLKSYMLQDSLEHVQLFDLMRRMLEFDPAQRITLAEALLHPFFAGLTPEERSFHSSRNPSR
# Chain of Dual specificity protein kinase CLK3 (Mus musculus) (O35492 whole entry): as above
# Chain of Dual specificity protein kinase CLK1 (Mus musculus) (P22518 whole entry, looked up, the tested form may be a part): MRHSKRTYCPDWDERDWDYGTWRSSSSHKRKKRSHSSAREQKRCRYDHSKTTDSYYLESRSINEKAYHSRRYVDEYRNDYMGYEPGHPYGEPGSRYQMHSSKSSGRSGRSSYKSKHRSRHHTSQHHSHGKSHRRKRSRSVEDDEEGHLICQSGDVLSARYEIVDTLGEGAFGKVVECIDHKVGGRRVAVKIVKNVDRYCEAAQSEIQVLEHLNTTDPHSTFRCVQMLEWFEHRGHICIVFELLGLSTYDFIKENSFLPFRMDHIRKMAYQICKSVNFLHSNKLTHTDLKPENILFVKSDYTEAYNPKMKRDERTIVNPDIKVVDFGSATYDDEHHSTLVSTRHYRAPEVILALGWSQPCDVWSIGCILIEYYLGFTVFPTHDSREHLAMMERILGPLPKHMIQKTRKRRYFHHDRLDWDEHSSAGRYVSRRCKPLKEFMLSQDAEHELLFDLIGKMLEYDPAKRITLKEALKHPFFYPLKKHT
# Chain of Dual specificity protein kinase CLK1 (P22518 whole entry): as the sequence (P22518 whole entry, looked up, the tested form may be a part) above
Structure (SMILES),inhibition [1],inhibition [2],inhibition (Sus scrofa),IC50 [6] [µM],IC50 [9] [µM],IC50 [10] [µM],IC50 [11] [µM],IC50 [12] [µM],further results
CCCNC1=N/C(=C\c2ccccc2)C(=O)N1C,inactive,inactive,inactive,> 10,,,,,inhibition [3]: inactive; inhibition [4]: inactive; inhibition [5]: inactive; inhibition [7]: inactive
CCN1/C(=C/C(C)=O)Sc2ccc(OC)cc21,,,,,,,,,increase in exon inclusion ratio [8]: Dose-dependent effect
CC[C@H](CO)Nc1nc(NCc2ccccc2)c2ncn(C(C)C)c2n1,,,,,,,,,increase in exon inclusion ratio [8]: inactive
CN1C(=O)/C(=C/c2ccc3c(c2)OCO3)N=C1NCC1CC1,,,,2.1,0.51,0.13,0.2,0.34,IC50 [13]: > 10 µM
COc1ccc2c(c1)[nH]c1c(C)nccc12,,,,,,,,,increase in exon inclusion ratio [8]: Dose-dependent effect
CCCNC1=N/C(=C\c2ccc3c(c2)OCO3)C(=O)N1CCC,inactive,,inactive,> 10,,,> 10,2.1,inhibition [3]: inactive; inhibition [5]: inactive
CN1C(=O)/C(=C/c2ccc3c(c2)OCO3)N=C1N [LEUCETTAMINE B],,,,> 10,6.4,0.4,2.8,1.5,IC50 [14]: > 10 µM; IC50 [13]: > 10 µM
CCCNC1=N/C(=C\c2ccc3c(c2)OCO3)C(=O)N1c1ccccc1,inactive,,inactive,> 10,> 10,> 10,> 10,> 10,
CN1C(=O)/C(=C/c2ccc3c(c2)OCO3)N=C1Nc1ccc2c(c1)OCCO2,,,,2.2,3.6,0.22,0.22,,IC50 [13]: > 10 µM
CCCNC1=N/C(=C\c2ccc(Br)cc2)C(=O)N1C,inactive,,inactive,,8.8,,,,inhibition [3]: inactive; inhibition [4]: inactive; inhibition [15]: inactive
CCCNC1=N/C(=C\c2ccc3c(c2)OC(F)(F)O3)C(=O)N1C,inactive,inactive,inactive,> 10,,,,,inhibition [3]: inactive; inhibition [4]: inactive; inhibition [5]: inactive; inhibition [7]: inactive
CCOC(=O)C(=O)NC1=N/C(=C\c2ccc3c(c2)OCO3)C(=O)N1C,,inactive,inactive,7,> 10,3.1,6.1,6.5,IC50 [16]: > 10 µM
CCCNC1=N/C(=C\c2ccccc2O)C(=O)N1C,inactive,inactive,inactive,> 10,> 10,> 10,,> 10,
CCCNC1=N/C(=C\c2cc(OC)c(OC)c(OC)c2)C(=O)N1C,inactive,inactive,inactive,> 10,,> 10,,> 10,inhibition [5]: inactive; inhibition [7]: inactive
CCCNC1=N/C(=C\c2ccc3c(c2)OCO3)C(=O)N1,,inactive,inactive,2.5,2.2,0.13,0.24,0.12,IC50 [16]: 7.3 µM
